Reference: ChEMBL document CHEMBL1828528, “Acyclic nucleoside thiophosphonates as potent inhibitors of HIV and HBV replication” (Eur J Med Chem, 2011)

Experiments:
[1] = test system: Human immunodeficiency virus 1; test: Ratio EC50 for PMEA to compound for HIV1 clade C isolate 4110 infected in human H9 cells assessed as inhibition of viral replication; format: functional
Summary of the method: (§1)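 Ratio computed as EC50 of PMEA divided by EC50 of the test compound, both measured against the same clinical isolate in H9 cells.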

[2] = test system: Human immunodeficiency virus 1; test: Ratio EC50 for PMEA to compound for HIV1 clade B isolate 1722 infected in human H9 cells assessed as inhibition of viral replication; format: functional; summary of the method: as §1
[3] = test system: Human immunodeficiency virus 1; test: Ratio EC50 for PMEA to compound for HIV1 clade A isolate 4113 infected in human H9 cells assessed as inhibition of viral replication; format: functional; summary of the method: as §1
CCRF-CEM = test: (§2) Cytotoxicity against human CEM cells; format: cell-based; settings: ccrf-cem
Summary of the method: (§3)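 Mock-infected CEM cells cultured alongside the anti-HIV assay with compound dilutions for 4 days at 37 °C. CC50 is the concentration inhibiting CEM cell proliferation by 50%.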

[4] = test system: Human immunodeficiency virus 1; test: Ratio EC50 for PMEA to compound for HIV1 clade B isolate 2101 infected in human H9 cells assessed as inhibition of viral replication; format: functional; summary of the method: as §1
Hepatitis B virus = test: Ratio EC50 for PMEA to compound for Hepatitis B virus infected in human HuH7 cells assessed as reduction in viral DNA level treated day 3 to day 8 post transfection by real time quantitative PCR analysis; format: functional, Huh-7
[5] = test system: Human immunodeficiency virus 1; test: Ratio EC50 for PMEA to compound for HIV1 clade F isolate 2338 infected in human H9 cells assessed as inhibition of viral replication; format: functional; summary of the method: as §1
[6] = test system: Human immunodeficiency virus 1; test: Ratio EC50 for PMPA to compound for HIV1 clade C isolate 2914 infected in human H9 cells assessed as inhibition of viral replication; format: functional
[7] = test system: Human immunodeficiency virus 1; test: Ratio EC50 for PMPA to compound for HIV1 clade A/E isolate 2165 infected in human H9 cells assessed as inhibition of viral replication; format: functional
[8] = as §2; format: cell-based, CCRF-CEM; settings: CCRF-CEM (CEM) cells; summary of the method: as §3
[9] = test system: Human immunodeficiency virus 1; test: Ratio EC50 for PMPA to compound for HIV1 clade B isolate 2101 infected in human H9 cells assessed as inhibition of viral replication; format: functional
[10] = test system: Human immunodeficiency virus 1; test: Ratio EC50 for PMPA to compound for HIV1 clade F isolate 2338 infected in human H9 cells assessed as inhibition of viral replication; format: functional
[11] = test system: Human immunodeficiency virus 1; test: Ratio EC50 for PMPA to compound for HIV1 clade C isolate 4110 infected in human H9 cells assessed as inhibition of viral replication; format: functional

Row | SMILES | Ratio EC50 [1] | Ratio EC50 [2] | Ratio EC50 [3] | CC50 (CCRF-CEM) [µM] | Ratio EC50 [4] | Ratio EC50 (Hepatitis B virus) | Ratio EC50 [5] | Ratio EC50 [6] | Ratio EC50 [7] | CC50 [8] [µM] | Ratio EC50 [9] | Ratio EC50 [10] | Ratio EC50 [11]
1 | Nc1ncnc2c1ncn2CCOCP(=O)([O-])[S-].[Na+].[Na+] (stereo not drawn) | 6 | 0.66 | 10.8 | 233 | 7.16 | 1.5 | 0.86 |  |  |  |  |  | 
2 | C[C@H](Cn1cnc2c(N)ncnc21)OCP(=O)([O-])[S-].[Na+].[Na+] (stereo partly drawn) |  |  |  |  |  |  |  | 0.89 | 1.5 | > 250 | 0.51 | 0.2 | 1.54
